ChEMBL document CHEMBL1124904, “7-Oxabicyclo[2.2.1]heptyl carboxylic acids as thromboxane A2 antagonists: aza omega-chain analogues” (J Med Chem, 1990)

Assays:
[1] = species on record: Homo sapiens; assay: Ability to inhibit platelet aggregation of human platelet-rich plasma (PRP) induced by 800 uM of AA-IPA (arachidonic acid); assay type: functional; conditions: read-out: I50
Outline: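 Human platelet-rich plasma; aggregation triggered by arachidonic acid at 800 μM. Test acids were also checked against ADP (20 μM)-induced aggregation. I50 taken as the concentration inhibiting aggregation.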

[2] = test system: Cavia porcellus; assay: Evaluated for the percent inhibition of arachidonate-induced air-way resistance at 3 min after dosing (0.1 mg/kg iv) in anesthetized guinea pig.; assay type: functional
Outline: (§1)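 Anesthetized guinea pig dosed iv with antagonist at 0.1 mg/kg (some at 1.0 mg/kg). Arachidonic acid 0.5 mg/kg iv given as challenge 3 or 60 min later. Airway resistance, dynamic compliance and blood pressure recorded; percent inhibition of each response.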

[3] = test system: Cavia porcellus; assay: Evaluated for the percent inhibition of arachidonate-induced dynamic compliance at 3 min after dosing (0.1 mg/kg iv) in anesthetized guinea pig.; assay type: functional; outline: as §1
[4] = test system: Cavia porcellus; assay: Evaluated for the percent inhibition of arachidonate-induced air-way resistance at 60 min after dosing (0.1 mg/kg iv) in anesthetized guinea pig.; assay type: functional; outline: as §1
[5] = test system: Cavia porcellus; assay: Evaluated for the percent inhibition of arachidonate-induced hypertension resulting in decreases in blood pressure at 60 min after dosing (0.1 mg/kg iv) in anesthetized guinea pig.; assay type: functional; outline: as §1
[6] = species on record: Rattus norvegicus; assay: Evaluated for its potency in rat aorta (RA) strips in the presence of increasing concentrations; assay type: functional
Outline: (§2)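 Rat aortic strips contracted by U-46,619 in cumulative dose-response curves, repeated with increasing antagonist concentrations; Kb from analysis of the rightward shift.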

[7] = biological target: T1, Thromboxane A2 receptor (Homo sapiens, UniProt P21731); assay: Binding affinity was determined from the inhibition of [3H]-SQ 29,548 binding to Thromboxane A2 receptor in human platelet membranes.; assay type: cell membranes
T1 sequence (P21731 whole entry): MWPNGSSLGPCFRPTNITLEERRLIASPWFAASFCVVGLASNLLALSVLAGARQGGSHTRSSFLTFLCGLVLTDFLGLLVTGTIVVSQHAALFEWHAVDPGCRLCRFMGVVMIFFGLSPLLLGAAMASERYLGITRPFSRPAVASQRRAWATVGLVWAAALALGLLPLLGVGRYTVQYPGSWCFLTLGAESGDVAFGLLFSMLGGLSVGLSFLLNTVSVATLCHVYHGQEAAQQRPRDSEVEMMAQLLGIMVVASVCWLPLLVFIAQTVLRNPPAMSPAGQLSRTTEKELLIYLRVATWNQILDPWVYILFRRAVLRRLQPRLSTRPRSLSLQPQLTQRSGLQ
Outline: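 Radioligand binding to human platelet membranes with [5,6-3H2]-SQ 29,548 as tracer; Kd derived from inhibition of specific binding.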

[8] = species on record: Homo sapiens; assay: Evaluated for ability to inhibit platelet aggregation of human platelet-rich plasma (PRP) induced by 11.9-epoxymethano-PGH2; assay type: functional; conditions: read-out: I50
Outline: (§3)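 Human PRP aggregation induced by U-46,619 (11,9-epoxymethano-PGH2, stable PGH2/TxA2 mimic) at 5 or 10 μM; I50 reported. Values are single determinations unless otherwise noted.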

[9] = test system: Cavia porcellus; assay: Evaluated for the percent inhibition of arachidonate-induced hypertension resulting in decreases in blood pressure at 3 min after dosing (0.1 mg/kg iv) in anesthetized guinea pig.; assay type: functional; outline: as §1
[10] = species on record: Cavia porcellus; assay: Evaluated for its potency in guinea pig trachea (GPT) spirals in the presence of increasing concentrations; assay type: functional
Outline: (§4)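 Guinea pig tracheal spirals contracted by U-46,619 in cumulative dose-response curves, repeated with increasing antagonist concentrations; Kb from analysis of the rightward shift.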

[11] = test system: Cavia porcellus; assay: Evaluated for the percent inhibition of arachidonate-induced dynamic compliance at 60 min after dosing (0.1 mg/kg iv) in anesthetized guinea pig.; assay type: functional; outline: as §1
[12] = species on record: Homo sapiens; assay: Evaluated for ability to inhibit platelet aggregation of human platelet-rich plasma (PRP) induced by 11.9-epoxymethano-PGH2.; assay type: functional; conditions: read-out: I50; outline: as §3
[13] = species on record: Rattus norvegicus; assay: Evaluated for its potency Rat aorta (RA) strips in the presence of increasing concentrations; assay type: functional; outline: as §2
[14] = species on record: Cavia porcellus; assay: Evaluated for its potency in Guinea pig trachea (GPT) spirals in the presence of increasing concentrations; assay type: functional; outline: as §4

## O=C(O)CCC/C=C/CC1C2CCC(O2)C1CNNC(=O)Cc1ccccc1 (stereo not drawn)
[1]; Homo sapiens, Plasma
  IC50: 200 nM

## CCCCCCCCC(=O)NCC1C2CCC(O2)C1C/C=C/CCCC(=O)O (stereo not drawn)
[1]; Homo sapiens, Plasma
  IC50: 15000 nM

## O=C(O)CCC/C=C/CC1C2CCC(O2)C1CNCC(=O)Nc1ccccc1 (stereo not drawn)
[1]; Homo sapiens, Plasma
  IC50: 5300 nM

## O=C(O)CCC/C=C/CC1C2CCC(O2)C1CNC(=O)CNC(=O)CCCC1CCCCC1 (stereo not drawn)
[2]
  Inhibition: 99%
[3]
  Inhibition: 97%
[4]
  Inhibition: 84%
[5]
  Inhibition: 289%
[6]
  Kb: 0.9 nM
[7]
  Kd: 1.1 nM
[8]
  IC50: 120 nM
[9]
  Inhibition: 289%
[1]; Homo sapiens, Plasma
  IC50: 45 nM
[10]
  Kb: 0.07 nM
[11]
  Inhibition: 59%

## COc1ccc(NCC(=O)NCC2C3CCC(O3)C2C/C=C/CCCC(=O)O)cc1 (stereo not drawn)
[1]; Homo sapiens, Plasma
  IC50: 13500 nM

## COc1ccc(SCC(=O)NCC2C3CCC(O3)C2C/C=C/CCCC(=O)O)cc1 (stereo not drawn)
[1]; Homo sapiens, Plasma
  IC50: 1400 nM

## CCCCC(=O)NCCC(=O)NCC1C2CCC(O2)C1C/C=C/CCCC(=O)O (stereo not drawn)
[1]; Homo sapiens, Plasma
  IC50: 14000 nM

## CCCCCNC(=O)CCNC(=O)C1C2CCC(O2)C1C/C=C/CCCC(=O)O (stereo not drawn)
[1]; Homo sapiens, Plasma
  IC50: 14000 nM

## CCCCCCC(=O)OCC(=O)NCC1C2CCC(O2)C1C/C=C/CCCC(=O)O (stereo not drawn)
[1]; Homo sapiens, Plasma
  IC50: 660 nM

## O=C(O)CCC/C=C/CC1C2CCC(O2)C1CNC(=O)C(=O)Nc1ccccc1 (stereo not drawn)
[1]; Homo sapiens, Plasma
  IC50: 5500 nM

## CCCCCC/C(S)=N/C/C(S)=N/CC1C2CC[C@@H](O2)C1C/C=C/CCCC(=O)O (stereo partly drawn)
[7]
  Kd: 26.4 nM
[12]; Homo sapiens, Plasma
  IC50: 9600 nM
[1]; Homo sapiens, Plasma
  IC50: 970 nM

## CCCCCNCCC1C2CCC(O2)C1C/C=C/CCCC(=O)O (stereo not drawn)
[1]; Homo sapiens, Plasma
  IC50: 340000 nM

## O=C(O)CCC/C=C/CC1C2CCC(O2)C1CNC(=O)CNC(=O)CCCCC1CCCCC1 (stereo not drawn)
[6]
  Kb: 2.5 nM
[7]
  Kd: 2.6 nM
[8]
  IC50: 1950 nM
[1]; Homo sapiens, Plasma
  IC50: 160 nM
[10]
  Kb: 0.07 nM

## O=C(O)CCC/C=C/CC1C2CCC(O2)C1CNCCNc1ccccc1 (stereo not drawn)
[1]; Homo sapiens, Plasma
  IC50: 65000 nM

## O=C(O)CCC/C=C/CC1C2CCC(O2)C1CNC(=O)CNC(=O)CSc1ccccc1 (stereo not drawn)
[2]
  Inhibition: 98%
[3]
  Inhibition: 92%
[4]
  Inhibition: 53%
[5]
  Inhibition: 235%
[6]
  Kb: 1.8 nM
[7]
  Kd: 41.4 nM
[8]
  IC50: 110 nM
[9]
  Inhibition: 287%
[1]; Homo sapiens, Plasma
  IC50: 21 nM
[10]
  Kb: 2.4 nM
[11]
  Inhibition: 42%

## CCCCCC/C(S)=N/CC(=O)NCC1C2CCC(O2)C1C/C=C/CCCC(=O)O (stereo not drawn)
[2]
  Inhibition: 97%
[3]
  Inhibition: 94%
[4]
  Inhibition: 51%
[5]
  Inhibition: 158%
[7]
  Kd: 12.4 nM
[9]
  Inhibition: 178%
[12]; Homo sapiens, Plasma
  IC50: 230 nM
[1]; Homo sapiens, Plasma
  IC50: 40 nM
[13]; Rattus norvegicus, Aorta
  Kb: 1.1 nM
[14]; Cavia porcellus, Trachea
  Kb: 4.4 nM
[11]
  Inhibition: 56%

## O=C(O)CCC/C=C/CC1C2CCC(O2)C1CNC(=O)CNC(=O)c1ccccc1 (stereo not drawn)
[1]; Homo sapiens, Plasma
  IC50: 2600 nM

## O=C(O)CCC/C=C/CC1C2CCC(O2)C1CCNC(=O)Nc1ccccc1 (stereo not drawn)
[1]; Homo sapiens, Plasma
  IC50: 184000 nM

## CCCCCCNC(=O)CC(=O)NC1C2CCC(O2)C1C/C=C/CCCC(=O)O (stereo not drawn)
[1]; Homo sapiens, Plasma
  IC50: 125000 nM

## CCCCCNC(=O)CC(=O)NCC1C2CCC(O2)C1C/C=C/CCCC(=O)O (stereo not drawn)
[1]; Homo sapiens, Plasma
  IC50: 500 nM

## CCCCCCCNC1C2CCC(O2)C1C/C=C/CCCC(=O)O (stereo not drawn)
[1]; Homo sapiens, Plasma
  IC50: 120000 nM

## CCCCCCCNC(=O)CNC(=O)C1C2CCC(O2)C1C/C=C/CCCC(=O)O (stereo not drawn)
[1]; Homo sapiens, Plasma
  IC50: 30000 nM

## O=C(O)CCC/C=C/CC1C2CCC(O2)C1NC(=O)CCCc1ccccc1 (stereo not drawn)
[1]; Homo sapiens, Plasma
  IC50: 11000 nM

## O=C(O)CCC/C=C/CC1C2CCC(O2)C1CNC(=O)CCc1ccccc1 (stereo not drawn)
[1]; Homo sapiens, Plasma
  IC50: 3300 nM

## O=C(O)CCC/C=C/CC1C2CCC(O2)C1CNC(=O)NCc1ccccc1 (stereo not drawn)
[1]; Homo sapiens, Plasma
  IC50: 26000 nM

## CCCCCC(=O)NC(C)(C)C(=O)NCC1C2CCC(O2)C1C/C=C/CCCC(=O)O (stereo not drawn)
[1]; Homo sapiens, Plasma
  IC50: 520000 nM

## CCCCCCCCC(=O)NCC(=O)NCC1C2CCC(O2)C1C/C=C/CCCC(=O)O (stereo not drawn)
[2]
  Inhibition: 99%
[3]
  Inhibition: 98%
[4]
  Inhibition: 31%
[5]
  Inhibition: 138%
[7]
  Kd: 8.3 nM
[9]
  Inhibition: 252%
[12]; Homo sapiens, Plasma
  IC50: 1100 nM
[1]; Homo sapiens, Plasma
  IC50: 220 nM
[13]; Rattus norvegicus, Aorta
  Kb: 7.1 nM
[14]; Cavia porcellus, Trachea
  Kb: 1.4 nM
[11]
  Inhibition: 39%

## CCCCCNC(=O)CCC(=O)NC1C2CCC(O2)C1C/C=C/CCCC(=O)O (stereo not drawn)
[1]; Homo sapiens, Plasma
  IC50: 160000 nM

## CCCCOC(=O)NCC(=O)NCC1C2CCC(O2)C1C/C=C/CCCC(=O)O (stereo not drawn)
[1]; Homo sapiens, Plasma
  IC50: 1100 nM

## CC(C)(C)c1ccc(SCC(=O)NCC(=O)NCC2C3CCC(O3)C2C/C=C/CCCC(=O)O)cc1 (stereo not drawn)
[2]
  Inhibition: 98%
[3]
  Inhibition: 95%
[4]
  Inhibition: 43%
[5]
  Inhibition: 184%
[6]
  Kb: 1.8 nM
[7]
  Kd: 4.2 nM
[8]
  IC50: 150 nM
[9]
  Inhibition: 191%
[1]; Homo sapiens, Plasma
  IC50: 15 nM
[10]
  Kb: 0.1 nM
[11]
  Inhibition: 26%

## CCCCCCNCC1C2CCC(O2)C1C/C=C/CCCC(=O)O (stereo not drawn)
[1]; Homo sapiens, Plasma
  IC50: 12000 nM

## CCCCCC(=O)N(C)CC(=O)NCC1C2CCC(O2)C1C/C=C/CCCC(=O)O (stereo not drawn)
[1]; Homo sapiens, Plasma
  IC50: 3000 nM

## CCCCNC(=O)NCC(=O)NCC1C2CCC(O2)C1C/C=C/CCCC(=O)O (stereo not drawn)
[1]; Homo sapiens, Plasma
  IC50: 1000 nM

## O=C(O)CCC/C=C/CC1C2CCC(O2)C1CNNC(=O)Nc1ccccc1 (racemic)
[2]
  Inhibition: 97%
[3]
  Inhibition: 96%
[4]
  Inhibition: 42%
[5]
  Inhibition: 59%
[9]
  Inhibition: 151%
[1]
  IC50: 90 nM
[11]
  Inhibition: 56%

## O=C(O)CCC/C=C/CC1C2CCC(O2)C1CNNC(=O)Nc1ccccc1 (single isomer, unassigned; (+))
[1]
  IC50: 20 nM

## CCCCCCC(=O)NCC(=O)NCC1C2CCC(O2)C1C/C=C/CCCC(=O)O (single isomer, unassigned; (+))
[1]; Homo sapiens, Plasma
  IC50: 6600 nM
[13]; Rattus norvegicus, Aorta
  Kb: 326 nM
[14]; Cavia porcellus, Trachea
  Kb: 174 nM

## CCCCCC(=O)NC(C)C(=O)NCC1C2CCC(O2)C1C/C=C/CCCC(=O)O (stereo in doubt; 48)
[1]
  IC50: 53000 nM

## CCCCCC(=O)NC(C)C(=O)NCC1C2CCC(O2)C1C/C=C/CCCC(=O)O (stereo in doubt; 49)
[1]
  IC50: 900 nM

## CCCCCCCC(=O)NCC(=O)NCC1C2CCC(O2)C1C/C=C/CCCC(=O)O (stereo in doubt; 51)
[2]
  Inhibition: 97%
[3]
  Inhibition: 98%
[4]
  Inhibition: 79%
[5]
  Inhibition: 130%
[7]
  Kd: 17.5 nM
[12]
  IC50: 430 nM
[1]
  IC50: 220 nM
[13]
  Kb: 3.4 nM
[14]
  Kb: 2 nM
[11]
  Inhibition: 74%

## O=C(O)Cc1ccc(CCNS(=O)(=O)c2ccc(Cl)cc2)cc1 [DALTROBAN]
[1]; Homo sapiens, Plasma
  IC50: 630 nM
